# BCLXL inh – blocks human Bcl-xL binding to Bim BH3 peptide. Q07817. GST-Bcl-xL / FITC-Bim BH3 peptide fluorescence polarization. hit rate 0.7% among 320,000. inhibition, % at 10.9 µM;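 active means inhibition above the mean of all tested compounds plus 3 SD, cutoff set per campaign, cut at about 30% in these data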;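 further: 0% = DMSO wells and 100% = unlabeled Bim-BH3 peptide competitor; inhibitors lower millipolarization by displacing the labeled peptide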
# EBV gp42 block – blocks Epstein-Barr virus glycoprotein 42 binding | AID 1085 | Fluorescence polarization binding assay, mP read-out | inhibition, % (tested at 21.74 µM) | hit rate 0.42% among 220,000; in the data active means inhibition above about 50%
# Target sequence (Q1HVG2 whole entry, looked up): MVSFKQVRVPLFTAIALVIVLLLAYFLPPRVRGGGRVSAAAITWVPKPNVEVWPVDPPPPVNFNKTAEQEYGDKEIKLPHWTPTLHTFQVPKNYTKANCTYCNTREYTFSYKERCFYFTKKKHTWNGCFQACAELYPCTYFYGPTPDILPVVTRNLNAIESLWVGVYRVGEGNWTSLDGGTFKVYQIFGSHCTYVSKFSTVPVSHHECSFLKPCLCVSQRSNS
# IMP-1 inhibitor – blocks Pseudomonas aeruginosa IMP-1 metallo-beta-lactamase; hit rate 0.45% among 290,000; AID 1556; inhibition, % at 5.6 µM; purified IMP-1, nitrocefin hydrolysis, epi-absorbance fluorescence;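 active means inhibition above the mean plus 3 SD of all compounds in the same screening run, cut at about 4.5% in these data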;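 further: 0% = IMP-1 with DMSO and 100% = DMSO wells lacking enzyme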
#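 System – purified recombinant IMP-1 beta-lactamase · Input – IMP-1 dispensed at 0.2 nM · Timing – 15 min preincubation plus 25 min reaction at 25 °C · Signal – Epi-absorbance fluorescence, 480 nm excitation, 530 nm emission · Measure – percent IMP-1 inhibition derived from blank-referenced optical density · Controls – Enzyme-plus-DMSO low control, enzyme-free DMSO high control · Replication – singlicate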
# VIM-2 inh – blocks Pseudomonas aeruginosa VIM-2 metallo-beta-lactamase | inhibition, % at 5.6 µM | purified VIM-2, nitrocefin hydrolysis, epi-absorbance fluorescence | hit rate 0.89% among 290,000 | AID 1527;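 active means inhibition above the mean of all tested compounds plus 3 SD, cutoff set per screening run, cut at about 7.5% in these data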;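 further: red hydrolysis product quenches plate fluorescence so inhibitors raise well fluorescence; 0% = enzyme with DMSO and 100% = DMSO without enzyme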
# MEX-5 binding – C. elegans MEX-5 TCR-2 RNA binding activity. Q9XUB2. MEX-5/FITC-TCR2 RNA binding, fluorescence polarization; active compounds read low. activity score (negative = inhibition of binding), % at 10 µM. hit rate 0.38% among 300,000. AID 1832;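 active means inhibition past about -25% in most replicates, and total fluorescence under double the plate's negative control median, limit read from the data; inconclusive means replicates evenly split on the limit, or fluorescence at least double controls; inactive means too little inhibition in most replicates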;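 further: 0% = DMSO and -100% = 5 µM competing unlabeled TCR2 RNA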
# GLD-1 TGE inh – GLD-1-TGE RNA interaction inhibition (C. elegans). purified GLD-1 + fluorescein TGE RNA, fluorescence polarization. AID 2280. inhibition, % at 5.96 µM. hit rate 0.44% among 320,000. Q17339;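 active means percent inhibition above a per-plate cutoff, the plate mean of test compounds plus 3 SD, cut at about 30% in these data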;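 further: 0% = DMSO wells with GLD-1 and probe and 100% = wells lacking GLD-1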
# Target sequence (Q17339 whole entry, looked up): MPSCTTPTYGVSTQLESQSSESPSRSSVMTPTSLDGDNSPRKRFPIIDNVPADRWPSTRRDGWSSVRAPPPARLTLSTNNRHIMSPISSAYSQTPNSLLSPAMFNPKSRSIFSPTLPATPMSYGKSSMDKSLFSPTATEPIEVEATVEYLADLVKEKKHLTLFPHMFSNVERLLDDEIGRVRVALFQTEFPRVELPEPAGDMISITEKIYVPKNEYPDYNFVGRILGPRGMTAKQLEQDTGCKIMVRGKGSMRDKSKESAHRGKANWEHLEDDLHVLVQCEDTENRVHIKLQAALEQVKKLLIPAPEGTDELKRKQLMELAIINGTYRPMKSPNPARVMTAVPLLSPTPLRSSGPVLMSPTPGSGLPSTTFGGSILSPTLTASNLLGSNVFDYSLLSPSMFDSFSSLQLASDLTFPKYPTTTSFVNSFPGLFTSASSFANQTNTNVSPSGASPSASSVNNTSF
# An asterisk follows results filed as active; ? = inconclusive; . = not tested or not shown. Only some compounds are listed: those with a hit (about 2.2% of all), similar ones and a draw of the others.
SMILES,BCLXL inh,EBV gp42 block,IMP-1 inhibitor,VIM-2 inh,MEX-5 binding,GLD-1 TGE inh
COc1ccccc1CNC(=O)CN1C(=O)NC(Cc2ccccc2)(c2ccccc2)C1=O (stereo not drawn),.,.,.,.,.,-4
COc1cc(C(=O)NC(=S)Nc2ccc([N+](=O)[O-])cc2C)cc(OC)c1OC,4,-8,2,-2,-1,3
Cc1ccc2[nH]c(C(=O)N/N=C/c3ccccc3O)c(C)c2c1,1,.,-3,-1,-1,-2
O=C(CSc1nc(-c2ccc(F)cc2)nc2c1Cc1ccccc1O2)Nc1ccc(C(=O)O)cc1,.,74*,-4,-3,.,.
Nc1nc(NCCCN2CCOCC2)nc(Nc2ccc(Cl)cc2)c1[N+](=O)[O-],1,11,-3,7,3,3
CC1=C(C(=O)Nc2ccccc2)C(c2ccccc2[N+](=O)[O-])NC(=O)N1 (stereo not drawn),36*,2,-2,-2,-2,17
Cc1ccc(NC(=O)CSc2nc3ncc(Cl)cc3[nH]2)c(C)c1,0,.,-1,-2,0,1
Cn1c(SCC(=O)O)nc2ccccc2c1=O,-3,-10,0,11*,1,4
Cc1cc(NC(=O)c2ccco2)ncc1NC(=O)CCc1ccccc1,9,15,-5,-3,-5,4
CCN(CC)c1ccc(/C=C2\CCC(/C=C(\C#N)C(=O)Nc3ccccc3F)=C2N2CCOCC2)cc1,.,-4,-2,-5,0,.
O=C1C=C(c2cccc(CO)c2)C[C@@H](c2ccc(F)cc2)C1,-4,.,.,.,.,-2
Cc1nc2c(ccc3nc(NC(=O)C4CC4)sc32)s1,6,-14,-2,8.6*,0,-4
COc1cccc(NC(=S)N2CCC(c3ccc(C)cc3)C2)c1 (stereo not drawn),3,.,-4,-3,-1,-1
N#Cc1cc(C(=O)c2cc(F)ccc2O)cn(-c2nccs2)c1=O,38*,21,-1,2,?,11
CC1(C)CC(=O)C(C=Nc2cccnc2)=C(O)C1,8,-8,-3,-1,0,7
CCC(=O)Nc1cc(C)c(NC(=O)CCc2ccccc2)cn1,49*,24,-2,-4,-26*,37*
CCCCC(=O)Nc1ccc(C(N)=O)cc1,-2,-31,-5,-3,1,-8
Cc1c(C)n(-c2ccccc2)c2ncnc(NCCN(C)C)c12,5,.,-4,4,-2,-3
CC(C)Oc1cccc(C(=O)Nc2ccc(N3CCN(C)CC3)cc2)c1,10,.,0,12*,-1,-1
Cc1cc(C)c(C)c(S(=O)(=O)N2CCC(C(=O)OCC(=O)NC3CCS(=O)(=O)C3)CC2)c1C (stereo not drawn),.,.,.,.,.,3
O=C(c1ccc(Cl)cc1)C1C2C(=O)N(c3ccccc3)C(=O)C2C2CCCN21 (stereo not drawn),.,81*,-5,-4,-29*,.
COc1ccc(CN2CCc3ccccc3C2)c(OC)c1,4,-12,-2,-3,0,2
O=C(Nc1cccc(C(F)(F)F)c1)c1ccc2nc(-c3ccco3)c(-c3ccco3)nc2c1,32*,-7,-4,-3,1,21
Cc1ccc(C(=O)Nc2ccc(S(=O)(=O)Nc3cnc4ccccc4n3)cc2)cc1,9,.,-2,-2,1,-1
Cc1cc(C)c2cc(C(=O)N3CCC(N4CCCCC4)CC3)[nH]c2c1,4,.,-3,-1,0,-4
SMILES,BCLXL inh,EBV gp42 block,IMP-1 inhibitor,VIM-2 inh,MEX-5 binding,GLD-1 TGE inh
O=C(NNC(=O)c1csc(-c2cccnc2)n1)c1ccccc1,5,-11,-15,0,-26*,10
N#C/C(=C\c1sc(N2CCOCC2)nc1-c1ccccc1)C(=O)Nc1cccc2ccccc12,.,137*,-3,-2,.,.
COc1cc(-n2cnnn2)ccc1S(=O)(=O)N1CCOCC1,32*,-8,-1,-1,0,-1
Cn1c(=O)[nH]c(=O)c2c1nc(NCc1ccccc1)n2Cc1ccc(F)cc1,.,.,-4,-2,0,.
COc1cccc(CCC(=O)Nc2cccc(S(=O)(=O)N3CCCC3)c2)c1OC,0,.,.,.,.,5
CN=Cc1nc(-c2ccccc2)oc1O,-3,-3,-2,-4,6,4
O=C(Nc1ccc(Cl)cc1)c1cccnc1N1CCCCC1,-1,-2,20*,0,0,1
COC(=O)N[C@@H]1C[C@H]2[C@@H]3CC[C@H]4C[C@@H](OC)CC[C@]4(C)[C@H]3CC[C@@]12C,4,.,.,.,.,-4
O=C1c2ccccc2-c2onc3ccc(NCc4ccco4)c1c23,165*,130*,-2,-1,-77*,165*
Cc1ccccc1C(=O)N1CCc2c([nH]c3ccccc23)C1C(F)(F)F (stereo not drawn),1,1,-1,-2,1,4
COc1ccc(CCN2CC(C(=O)OCC(=O)NC(C)c3cccc(Cl)c3)CC2=O)cc1OC (stereo not drawn),-12,.,.,.,.,-2
Cc1cc[n+](-c2[nH]c(=O)sc2/C=N/NC([S-])=Nc2ccccc2)cc1,139*,59*,-1,0,-21,116*
COc1ccccc1N1CCN(C(=O)Cn2nc3n(C)c4ccccc4n3c(=O)c2=O)CC1,2,-19,-1,-3,1,31*
COCCNC(=O)NC(=O)CN1CCCc2ccccc21,51*,5,-2,-1,-3,-5
O=C(NNC(=O)c1ccc2ccccc2c1O)c1ccccc1Cl,3,-1,-1,0,-56*,1
CCOC(=O)N1CCN(C(=O)c2cc3c(=O)n4ccccc4nc3s2)CC1,4,.,-3,3,0,2
CCCn1c(SCC(=O)Nc2cc(S(=O)(=O)N3CCCCC3)ccc2C)n[nH]c1=O,0,.,.,.,.,-2
CC(=O)c1cccc(S(=O)(=O)N2CCn3cccc3C2C)c1 (stereo not drawn),33*,.,.,.,.,17
CC(=O)NC(Cc1ccc(C(C)C)cc1)C(=O)NC1CCN(C(=O)c2cccc(C)c2)CC1 (stereo not drawn),0,1,-1,-2,3,-2
COc1ccc(-c2cc(-c3ccccc3)nc(N3CCCC3)n2)cc1OC,5,0,4.8*,-2,3,1
Cc1cc(C)cc(OCC(=O)OCc2cc([N+](=O)[O-])cc3c2OCOC3)c1,.,.,.,.,.,2
Cc1nn(-c2ccccc2)c2c1C(c1ccc(O)c(O)c1)N1C(=N2)C(Nc2ccccc2)=Nc2ccccc21 (stereo not drawn),64*,85*,-2,-4,-1,95*
COC(=O)N=Nc1c(O)n(Cc2ccccc2)c2ccccc12,9,1,-4,-3,1,7
COc1ccc(-c2cc(-c3cc(F)ccc3O)[nH]n2)cc1OC,2,-11,5.2*,-3,1,16
CCOc1cc(/C=C2\SC(=O)N(c3ccc(O)cc3)C2=O)ccc1O,-9,-55,-2,10*,10,-111
CCOc1cc(C=C2C(=O)c3ccccc3C2=O)ccc1OCC(=O)Nc1ccc(C)cc1,15,88*,-3,-1,-36*,6

# Screens deposited in PubChem BioAssay by several laboratories.
